From ChEMBL document CHEMBL3286182, “4-aminoquinolone piperidine amides: noncovalent inhibitors of DprE1 with long residence time and potent antimycobacterial activity” (J Med Chem, 2014) come the findings set out here.

In brackets after ≈: the same amount, converted by molar mass. Activity calls are given as the source filed them. The calls are words filed in the database; no cut-off is given here.

Test [1] has as its system Mycobacterium tuberculosis. Briefly: Antimycobacterial activity against Mycobacterium tuberculosis H37Rv after 5 days by standard microdilution method. It counts as functional. As to conditions: 120 h.
Test [2] concerns Mycobacterium tuberculosis. The experiment in a line: Antimycobacterial activity against Mycobacterium tuberculosis over expressing DprE1 after 5 days by standard microdilution method. Format: functional. As to conditions: 120 h. Background: Broth dilution looks for growth in wells or tubes with falling amounts of substance.
Test [3] can be described thus: Inhibition of Mycobacterium smegmatis recombinant DprE1 using farnesylphosphoryl-beta-D-ribofuranose as substrate assessed as conversion of amplex red to resorufin after 30 mins. Also noted: species or system Mycolicibacterium smegmatis. The essentials: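 Msm DprE1 (thioredoxin-6His fusion of Msm Rv3790) at 75 nM, preincubated 30 min with 10 μM FAD. Buffer: 50 mM glycylglycine pH 8.5, 200 mM potassium glutamate, 0.002% Brij-35, 2% DMSO, 25 °C. Started with 300 μM farnesylphosphoryl-β-D-ribofuranose, 0.01 mg/mL HRP and 50 μM Amplex Red.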

A short description of test [4]: Inhibition of Mycobacterium smegmatis DprE1 Y321H mutant using farnesylphosphoryl-beta-D-ribofuranose as substrate assessed as conversion of amplex red to resorufin after 30 mins. Also noted: species or system Mycolicibacterium smegmatis. The method, boiled down:
(§1)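 Recombinant M. smegmatis DprE1 (thioredoxin-6His fusion), wild type or Y321H, 75 nM. Enzyme was preincubated 30 min in FAD assay mix: 50 mM glycylglycine pH 8.5, 200 mM potassium glutamate, 10 μM FAD, 0.002% Brij-35, 2% DMSO. Reaction was started with 300 μM farnesylphosphoryl-β-D-ribofuranose, 0.01 mg/mL HRP and 50 μM amplex red at 25 °C.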

Test [5] deals with Mycolicibacterium smegmatis. The experiment in a line: Ratio of IC50 for Mycobacterium smegmatis DprE1 Y321H mutant to IC50 for Mycobacterium smegmatis recombinant wild type DprE1. The method, boiled down: as §1
Test [6] deals with Mycolicibacterium smegmatis. Briefly: Binding affinity to Mycobacterium smegmatis recombinant DprE1 at 0.5 to 10000 nM up to 30 mins.
Test [7] relates to Mycolicibacterium smegmatis. The experiment in a line: Binding affinity to Mycobacterium smegmatis DprE1 Y321H mutant at 0.5 to 10000 nM up to 30 mins.

`Cn1ncc(C(=O)N2[C@@H]3CC[C@H]2C[C@@H](Nc2cc(=O)[nH]c4ccc(F)cc24)C3)c1Cl`: the MIC was determined as 0.39 µM (≈ 0.168 µg/mL) in test [1] and 6.25 µM (≈ 2.69 µg/mL) in test [2]. The IC50 worked out at 0.03 µM in test [3] and 0.55 µM in test [4]. Moreover, the fold change (FC) in test [5] is 12. The result in test [6] and in test [7] was Active.

The MIC is the lowest concentration that inhibits growth of the organism. High values mean weaker potency, low ones greater potency. Broadly, the IC50 is the concentration at which inhibition is half-maximal.
